NLRP3 yeast inh: inhibitors of NALP3 inflammasome in yeast. Yeast reconstituted NLRP3/ASC/caspase-1, beta-gal luminescence, 24 h. AID 2825. 330,000 tested, 0.39% active. inhibition, % at 10 µM;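 active means inhibition of 50% or more; inactive means inhibition below 50%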;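 further: plate controls were induced DMSO wells for no effect and uninduced yeast grown without galactose for full effect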
SUMO Mot1 rescue: SUMOylation pathway inhibition by Mot1-301 growth rescue; AID 2716; growth rescue, % at 18.8 µM; 320,000 tested, 1% active; S. cerevisiae Mot1-301 growth rescue, ATP luminescence, 38.5C; percent above DMSO median, 100 means doubled;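 active means every valid replicate shows activation above 250% relative to neutral control wells; inactive means the rest, any valid replicate at or below 250%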;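 further: OY570 slx delta 5 strain wells were the positive control but not used for scaling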
VIM-2 inh: blocks Pseudomonas aeruginosa VIM-2 metallo-beta-lactamase; purified VIM-2, nitrocefin hydrolysis, epi-absorbance fluorescence; inhibition, % at 5.6 µM; 290,000 tested, 0.89% active; AID 1527;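 active means inhibition above the mean of all tested compounds plus 3 SD, cutoff set per screening run, cut at about 7.5% in these data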;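 further: red hydrolysis product quenches plate fluorescence so inhibitors raise well fluorescence; 0% = enzyme with DMSO and 100% = DMSO without enzyme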
IMP-1 inh-1: blocks Pseudomonas aeruginosa IMP-1 metallo-beta-lactamase; 290,000 tested, 0.45% active; purified IMP-1, nitrocefin hydrolysis, epi-absorbance fluorescence; inhibition, % at 5.6 µM;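 active means inhibition above the mean plus 3 SD of all compounds in the same screening run, cut at about 4.5% in these data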;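 further: 0% = IMP-1 with DMSO and 100% = DMSO wells lacking enzyme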
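System: purified IMP-1; amount: IMP-1 0.2 nM before substrate addition; compound: single dose, 5.6 µM; times: 25 °C, 15 min preincubation, 25 min reaction; signal: Epi-absorbance via hydrolysed-nitrocefin quenching of white-plate fluorescence, 480/530 nm, EDTA stop; benchmarks: DMSO with and without IMP-1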
NALP1 inh: inhibitors of NALP1 inflammasome in yeast; S. cerevisiae NALP1/ASC/caspase-1 growth, X-gal OD620, 72 h; 280,000 tested, 0.61% active; inhibition, % at 10 µM; AID 2071; in the data active means inhibition mostly above about 24%, no sharp cut-off; inactive means mostly below about 32%
PolyA inh: yeast polyadenylation inhibition; S. cerevisiae SKY197-pL101 polyadenylation reporter, beta-gal luminescence; efflux-impaired pdr1/pdr3 knockout yeast; score 100 = 6 SD above DMSO; activity score, % at 12 µM; 300,000 tested, 0.02% active; AID 1875;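 active means lowest replicate activity score at least 50, where 100 means six control SD above control mean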;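 further: yeast exposed to compound for 9 h at 30 °C; higher score means more reporter readthrough which indicates perturbed polyadenylation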
IMP-1 inh-2: selectivity counter-screen for VIM-2 inhibitors: IMP-1 metallo-beta-lactamase inhibitors; shares compounds with VIM-2 inh; purified IMP-1, nitrocefin hydrolysis, epi-absorbance fluorescence; inhibition, % at 5.6 µM; 1,300 tested, under 10 active; AID 1856; call rule not given here;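 further: 0% = enzyme with vehicle and 100% = vehicle without enzyme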
VIM-2 FRET inh: counter-screen for VIM-2 inhibitors: epi-absorbance artifacts via FRET; shares compounds with VIM-2 inh; purified VIM-2, CCF2 FRET substrate hydrolysis; inhibition, % at 5.6 µM; 1,300 tested, 23% active;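 active means inhibition above the mean of all tested compounds plus 3 SD, cut at about 19% in these data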;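 further: 0% = VIM-2 plus DMSO and 100% = no enzyme wells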
TEM-1 counter: TEM-1 inhibition, counter-screen for VIM-2 inhibitors | 1,300 tested, 3% active | shares compounds with VIM-2 inh | AID 1866 | inhibition, % at 5.6 µM | Purified TEM-1, nitrocefin hydrolysis, epi-absorbance fluorescence;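 active means inhibition above that campaign's mean inhibition plus 3 SD, cut at about 0.46% in these data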;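 further: 0% = TEM-1 with DMSO and 100% = TEM-1 with 100 µM potassium clavulanate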
Target sequence (P62593 whole entry, looked up): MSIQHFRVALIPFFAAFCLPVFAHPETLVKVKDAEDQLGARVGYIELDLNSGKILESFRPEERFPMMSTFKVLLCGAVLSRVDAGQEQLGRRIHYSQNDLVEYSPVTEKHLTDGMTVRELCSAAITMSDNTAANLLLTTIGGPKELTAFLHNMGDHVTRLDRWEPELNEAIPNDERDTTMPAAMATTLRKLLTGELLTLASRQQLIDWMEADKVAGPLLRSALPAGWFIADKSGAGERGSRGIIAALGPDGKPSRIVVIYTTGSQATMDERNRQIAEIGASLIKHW
VIM-2 confirm 2: confirmation of P. aeruginosa VIM-2 metallo-beta-lactamase inhibitors; 1,300 tested, 96% active; inhibition, % at 5.6 µM; purified VIM-2, nitrocefin hydrolysis, epi-absorbance; shares compounds with VIM-2 inh;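 active means inhibition of the VIM-2 beta-lactamase enzyme above about 11% from the earlier first-round screen, limit read from the data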;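 further: 0% = VIM-2 with DMSO and 100% = buffer wells without enzyme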
* hit, by the source's call; . = no result given. Only some compounds are listed: those with a hit (about 2.9% of all), similar ones and a draw of the others.

SMILES	NLRP3 yeast inh	SUMO Mot1 rescue	VIM-2 inh	IMP-1 inh-1	NALP1 inh	PolyA inh	IMP-1 inh-2	VIM-2 FRET inh	TEM-1 counter	VIM-2 confirm 2
Clc1ccc(-c2noc(CSc3nnc(-c4ccncc4)n3-c3ccccc3)n2)cc1	24	-20	-1	-3	9	15	.	.	.	.
CCOC(=O)Cn1nc(C)c2ccccc2c1=O	9	-13	1	0	-8	-5	.	.	.	.
Clc1ccc(C2=C3CCCCn4c(-c5ccccc5)c[n+](c43)C2)cc1	1	12	18*	-4	3	0	-5	-2	-8	5
O=c1nccc(N/N=C/c2ccccc2O)[nH]1	-3	-17	-4	-5	16	9	.	.	.	.
CCOC(=O)c1cnc2ccc(C(=O)OC)cc2c1NCCCN1CCOCC1	22	32	70*	1	17	9	-4	-3	-6	82*
CCn1c(SCC(=O)N2CCC(C)CC2)nc2c(c1=O)SC(C)C2 (stereo unspecified)	16	7	2	0	16	5	.	.	.	.
Cc1ccc(S(=O)(=O)n2[nH]c(=O)cc2NC(=O)c2cccs2)cc1	-6	-9	70*	0	23	-4	-4	91*	-6	84*
C=CCNC(=O)c1cc2c(=O)n3cccc(C)c3nc2s1	10	17	19*	-3	4	17	-2	-1	-4	26*
Cc1nn(-c2ccc(N3CCOCC3)nn2)c(C)c1CCC(=O)NCc1ccc(F)cc1	13	52	-1	-3	2	-5	.	.	.	.
c1ccc2c(c1)ncn2-c1ccc(-c2ccnc3ncnn23)cc1	-6	-26	30*	-3	20	-18	-2	-10	-3	65*
Cc1c(Cl)cccc1-c1ccc(/C=N/n2cnnc2)o1	5	2	32*	0	7	-9	-4	-5	-7	53*
COc1cc2nc(NCCCN3CCN(C)CC3)n3nc(-c4ccccc4)nc3c2cc1OC	24	70	28*	-4	16	2	-3	0	-6	48*
O=C(NCCCCc1ccccc1)c1ccccc1	37	-14	-3	-1	-4	-1	.	.	.	.
Cc1cccc(/N=C/c2c(O)n(Cc3ccc4c(c3)OCO4)c(=O)c3ccccc23)n1	-3	.	-2	0	-13	-12	.	.	.	.
CCCc1cc(=O)oc2c(C)c(OCC(=O)NCCCn3ccnc3)ccc12	20	-6	16*	-1	17	1	-2	-12	-5	27*
COc1ccc(C(=O)Nc2ccc(N3CCN(C)CC3)cc2)cc1	6	-6	15*	-6	14	0	-2	2	-2	26*
CCc1ccc(N2CSC3=C(C#N)C(c4cccs4)CC(=O)N3C2)cc1 (stereo unspecified)	17	26	-4	-2	-3	-9	.	.	.	.
NC(=O)N=Nc1c2[nH]c3ccccc3nc-2c2ccccc12	42	19	21*	-3	-15	-104	0	-3	-3	38*
COc1ccc(OC)c(Nc2nc(NCCCN(C)C)nc(N)c2[N+](=O)[O-])c1	19	7	19*	0	20	19	-4	2	-8	29*
O=C(CSc1nnc(NC(=O)c2ccccc2)s1)NCc1ccco1	-5	8	25*	-2	19	16	-4	44*	-4	28*
CCn1cc(C(=O)OCC(=O)Nc2ccccc2OC(F)F)c(=O)c2ccc(C)nc21	14	9	.	.	.	.	.	.	.	.
Cc1ccc(C)c(OCc2cc(C(=O)NC3CCN(Cc4ccccc4)CC3)no2)c1	34	21	-1	-1	19	-9	.	.	.	.
Cc1ccc(C)n1CCN1CCN(C(=O)CSc2nc3ccccc3nc2N2CCOCC2)CC1	1	10	16*	-1	0	10	-3	-5	-8	15*
Cc1cc(C)c2c(n1)sc1c(N3CCN(C)CC3)ncnc12	25	-26	13*	-1	.	23	-2	0	-4	21*
CCN(CC)Cc1ccc(OC)c(Cl)c1	-1	113	-2	-3	0	12	.	.	.	.
SMILES	NLRP3 yeast inh	SUMO Mot1 rescue	VIM-2 inh	IMP-1 inh-1	NALP1 inh	PolyA inh	IMP-1 inh-2	VIM-2 FRET inh	TEM-1 counter	VIM-2 confirm 2
Cc1occc1C(=O)N1CCN(C(c2ccccc2)c2ccccc2)CC1	5	-31	-2	-3	.	-17	.	.	.	.
O=C(Oc1cccc2cccnc12)c1ccco1	-10	3	-2	-4	-18	24	.	.	.	.
Cn1c(C(=O)NCCCN2CCN(c3ccccc3F)CC2)cc2c(=O)n(C)c3ccccc3c21	19	-8	15*	-1	23	13	-3	-3	-6	25*
C=CCn1c(-c2cccn(Cc3cccc(Cl)c3)c2=O)n[nH]c1=S	9	344	3	0	6	0	.	.	.	.
COc1c(Cl)cc(C(=O)NCc2ccco2)cc1Cl	-2	-5	-2	-5	7	7	.	.	.	.
Nc1nccc(-c2ccc(-n3cnc4ccccc43)cc2)n1	26	82	18*	-4	34	3	-4	-6	-6	39*
CCCCN(CC)CCCNC(=O)c1cc2c(-c3ccc(OC)c(OC)c3)nn(C)c2s1	10	-5	13*	-4	11	9	-3	1	-5	24*
Nc1ccc(N2CCN(CCCCN3C(=O)C4CCCN4C3=O)CC2)cc1 (stereo unspecified)	9	160	25*	-3	6	0	-10	-6	-6	11*
Cc1cc(C)n(Cc2ccc(C(=O)N/N=C/c3ccc(-c4ccc([N+](=O)[O-])cc4)o3)o2)n1	17	-2	42*	-4	26	-9	-1	1	13*	14*
Cc1ccc2nc3c(c(Nc4ccc(O)cc4)c2c1)CCC3	27	-7	19*	-4	16	-9	-3	-2	-5	32*
Cc1c(OC(C)C(=O)NCC(O)c2ccccc2)ccc2c3c(c(=O)oc12)CCC3 (stereo unspecified)	10	-13	19*	0	1	0	-3	-1	-8	24*
Cc1c(OC(C)C(=O)NCc2ccccn2)ccc2c3c(c(=O)oc12)CCCC3 (stereo unspecified)	17	22	16*	-4	18	-15	-3	0	-11	23*
CCN(CC(=O)NCc1cccs1)C(=O)c1ccc(S(=O)(=O)Nc2cccc(C)c2C)cc1	-7	-11	0	-2	11	-4	.	.	.	.
CCOC(=O)c1cc2c(ccn2C)n1Cc1ccc(Cl)cc1	9	8	-1	-3	0	-38	.	.	.	.
CN1CCN(NC(=O)Nc2ccc(F)cc2)CC1	10	-3	-3	-1	6	-11	.	.	.	.
